Tests used:
[1] = target: Kappa-type opioid receptor (Cavia porcellus, UniProt P41144); assay: Binding affinity for kappa opioid receptor by displacing [3H]U-69593 was determined
In short: (§1)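 Radioligand displacement binding at opioid receptors, with Ki values derived. Each receptor used its own radioligand: mu was [3H]DAMGO, delta was [3H]DADL and kappa was [3H]U69593.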

[2] = target: Delta-type opioid receptor (Rattus norvegicus, UniProt P33533); assay: Binding affinity for delta opioid receptor by displacing [3H]DADL was determined; in short: as §1
[3] = Binding affinity for gamma-S binding assay
Mu-type opioid receptor = Mu-type opioid receptor (Rattus norvegicus, UniProt P33535); assay: Binding affinity for mu opioid receptor by displacing [3H]-DAMGO was determined; in short: as §1
[4] = Binding affinity for gamma-S binding assay; Inactive

Sequence of Mu-type opioid receptor (P33535 whole entry): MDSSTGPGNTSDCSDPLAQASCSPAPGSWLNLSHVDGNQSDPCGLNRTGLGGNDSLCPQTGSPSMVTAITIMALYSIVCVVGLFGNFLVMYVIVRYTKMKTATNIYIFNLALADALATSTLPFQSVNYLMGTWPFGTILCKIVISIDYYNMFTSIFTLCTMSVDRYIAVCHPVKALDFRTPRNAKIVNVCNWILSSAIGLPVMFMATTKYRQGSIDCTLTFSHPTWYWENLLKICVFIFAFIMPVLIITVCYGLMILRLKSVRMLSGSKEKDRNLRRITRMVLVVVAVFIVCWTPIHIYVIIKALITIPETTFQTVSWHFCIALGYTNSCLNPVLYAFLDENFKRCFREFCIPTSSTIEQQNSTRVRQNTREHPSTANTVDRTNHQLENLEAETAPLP
Sequence of Delta-type opioid receptor (P33533 whole entry): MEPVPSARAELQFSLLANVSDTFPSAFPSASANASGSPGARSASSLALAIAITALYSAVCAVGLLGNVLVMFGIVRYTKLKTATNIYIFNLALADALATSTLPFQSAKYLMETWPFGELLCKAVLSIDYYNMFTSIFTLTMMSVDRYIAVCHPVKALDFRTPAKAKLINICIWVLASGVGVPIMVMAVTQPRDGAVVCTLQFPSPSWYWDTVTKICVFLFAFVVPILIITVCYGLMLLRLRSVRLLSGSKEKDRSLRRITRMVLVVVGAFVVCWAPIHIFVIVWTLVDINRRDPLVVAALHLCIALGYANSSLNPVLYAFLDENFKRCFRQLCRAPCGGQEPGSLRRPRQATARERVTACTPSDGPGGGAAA
Sequence of Kappa-type opioid receptor (P41144 whole entry): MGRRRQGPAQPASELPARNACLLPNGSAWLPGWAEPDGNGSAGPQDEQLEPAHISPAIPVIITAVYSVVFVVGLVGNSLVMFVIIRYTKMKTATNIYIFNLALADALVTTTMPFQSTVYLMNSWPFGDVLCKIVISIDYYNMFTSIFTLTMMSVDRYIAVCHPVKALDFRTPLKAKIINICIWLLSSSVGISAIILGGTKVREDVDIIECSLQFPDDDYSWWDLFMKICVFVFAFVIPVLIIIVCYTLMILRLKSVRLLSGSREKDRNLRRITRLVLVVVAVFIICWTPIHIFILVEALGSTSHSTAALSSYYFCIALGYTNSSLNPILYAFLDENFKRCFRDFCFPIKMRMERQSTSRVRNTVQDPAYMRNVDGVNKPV

Row | Structure (SMILES) | Ki [1] [nM] | Ki [2] [nM] | Ki [3] [nM] | Ki (Mu-type opioid receptor) [nM] | Ki [4] [nM]
1 | C/C=C/C(=O)N1CCC23c4c5ccc(O)c4O[C@H]2c2[nH]c4ccccc4c2[C@H](C)C3C1C5 (some centres not stated) | 120 | 2.3 |  |  | 
2 | COc1ccc2c3c1O[C@H]1c4[nH]c5ccccc5c4CC4C(C2)N(C)CCC341 (some centres not stated) [Indole Derivative] |  | 95 | 290 | > 5000 | 
3 | CCCC[C@H]1c2c([nH]c3ccccc23)[C@@H]2Oc3c(O)ccc4c3C23CCN(C)C(C4)C13 (some centres not stated) [Indole Derivative] |  | 22 | 46 | 1100 | 
4 | CCCC[C@H]1c2c([nH]c3ccccc23)[C@@H]2Oc3c(OC)ccc4c3C23CCN(C)C(C4)C13 (some centres not stated) [Indole Derivative] |  | 370 |  | > 4300 | > 750
5 | COc1ccc2c3c1O[C@H]1c4[nH]c5ccccc5c4[C@H](C)C4C(C2)N(C)CCC341 (some centres not stated) [Indole Derivative] |  | 27 | 330 | > 4800 | 
6 | C[C@H]1c2c([nH]c3ccccc23)[C@@H]2Oc3c(O)ccc4c3C23CCN(C)C(C4)C13 (some centres not stated) [Indole Derivative] |  | 0.7 | 49 | 240 | 
7 | C[C@H]1c2c([nH]c3ccccc23)[C@@H]2Oc3c(O)ccc4c3C23CCN(CC2CC2)C(C4)C13 (some centres not stated) | 36 | 2.3 |  | 66 | 
8 | CN1CC[C@]23c4c5ccc(O)c4O[C@H]2c2[nH]c4ccccc4c2C[C@H]3[C@H]1C5 |  | 2.4 | 15 |  | 
